# Data published in ChEMBL document CHEMBL3425433, “Discovery of bicyclic pyrazoles as class III histone deacetylase SIRT1 and SIRT2 inhibitors” (Bioorg Med Chem Lett, 2015).
# Active and inactive are the calls of the source. The rule behind the calls is not given here.
# Tests used:
# [1] = target: T1, NAD-dependent protein deacetylase sirtuin-2 (Homo sapiens, UniProt Q8IXJ6); assay: Inhibition of His-tagged human recombinant SIRT2 expressed in Escherichia coli using Cbz-Lys(Ac)-AMC as substrate by fluorescence assay
# T1 sequence (Q8IXJ6 whole entry): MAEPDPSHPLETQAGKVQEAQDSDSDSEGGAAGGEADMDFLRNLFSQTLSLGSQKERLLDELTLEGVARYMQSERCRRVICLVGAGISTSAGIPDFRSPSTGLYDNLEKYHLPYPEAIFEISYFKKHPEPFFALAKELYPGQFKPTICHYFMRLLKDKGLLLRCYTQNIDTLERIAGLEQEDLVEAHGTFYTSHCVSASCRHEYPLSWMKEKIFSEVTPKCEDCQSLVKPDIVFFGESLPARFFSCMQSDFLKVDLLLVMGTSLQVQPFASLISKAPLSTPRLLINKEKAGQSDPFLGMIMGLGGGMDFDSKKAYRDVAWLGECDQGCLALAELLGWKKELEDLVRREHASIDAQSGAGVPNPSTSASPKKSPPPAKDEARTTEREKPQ
# [2] = target: Histone deacetylase 5 (Homo sapiens) (UniProt Q9UQL6); assay: Inhibition of HDAC5 (unknown origin) at 20 uM
# Histone deacetylase 5 (Homo sapiens), sequence (Q9UQL6 whole entry): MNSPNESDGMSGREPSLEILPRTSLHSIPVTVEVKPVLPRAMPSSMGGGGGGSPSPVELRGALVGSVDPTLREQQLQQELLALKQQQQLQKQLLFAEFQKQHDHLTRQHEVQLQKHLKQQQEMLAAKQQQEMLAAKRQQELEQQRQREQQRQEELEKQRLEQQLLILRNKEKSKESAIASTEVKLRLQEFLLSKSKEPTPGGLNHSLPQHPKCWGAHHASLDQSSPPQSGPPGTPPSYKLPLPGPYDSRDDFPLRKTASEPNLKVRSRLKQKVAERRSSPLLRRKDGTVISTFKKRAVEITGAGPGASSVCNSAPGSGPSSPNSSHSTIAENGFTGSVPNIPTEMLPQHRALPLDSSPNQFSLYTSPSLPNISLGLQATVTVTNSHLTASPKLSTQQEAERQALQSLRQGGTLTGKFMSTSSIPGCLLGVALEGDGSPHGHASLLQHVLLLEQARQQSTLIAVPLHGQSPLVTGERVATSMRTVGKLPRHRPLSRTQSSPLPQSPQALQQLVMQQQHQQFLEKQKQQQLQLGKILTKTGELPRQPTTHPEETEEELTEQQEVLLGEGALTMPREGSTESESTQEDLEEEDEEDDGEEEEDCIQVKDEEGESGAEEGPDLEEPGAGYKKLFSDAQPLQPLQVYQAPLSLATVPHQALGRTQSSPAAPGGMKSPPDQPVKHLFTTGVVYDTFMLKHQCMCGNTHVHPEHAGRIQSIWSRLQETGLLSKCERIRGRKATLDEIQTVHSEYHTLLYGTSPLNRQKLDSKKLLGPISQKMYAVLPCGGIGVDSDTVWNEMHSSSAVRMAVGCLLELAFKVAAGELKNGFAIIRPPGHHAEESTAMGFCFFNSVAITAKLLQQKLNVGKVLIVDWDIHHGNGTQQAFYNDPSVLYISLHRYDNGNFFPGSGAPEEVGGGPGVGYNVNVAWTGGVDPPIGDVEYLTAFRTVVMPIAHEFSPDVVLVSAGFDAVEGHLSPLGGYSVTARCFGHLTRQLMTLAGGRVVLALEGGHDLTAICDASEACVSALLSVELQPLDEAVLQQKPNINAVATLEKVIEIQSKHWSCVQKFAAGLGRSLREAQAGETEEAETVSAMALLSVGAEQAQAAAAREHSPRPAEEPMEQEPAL
# [3] = target: T2, NAD-dependent protein deacetylase sirtuin-1 (Homo sapiens) (UniProt Q96EB6); assay: Inhibition of SIRT1-mediated endogenous p53 deacetylase activity in human Namalwa cells assessed as concentration required to […] to twice the basal level after 3 hrs by ELISA; type: cell-based
# T2 sequence (whole entry): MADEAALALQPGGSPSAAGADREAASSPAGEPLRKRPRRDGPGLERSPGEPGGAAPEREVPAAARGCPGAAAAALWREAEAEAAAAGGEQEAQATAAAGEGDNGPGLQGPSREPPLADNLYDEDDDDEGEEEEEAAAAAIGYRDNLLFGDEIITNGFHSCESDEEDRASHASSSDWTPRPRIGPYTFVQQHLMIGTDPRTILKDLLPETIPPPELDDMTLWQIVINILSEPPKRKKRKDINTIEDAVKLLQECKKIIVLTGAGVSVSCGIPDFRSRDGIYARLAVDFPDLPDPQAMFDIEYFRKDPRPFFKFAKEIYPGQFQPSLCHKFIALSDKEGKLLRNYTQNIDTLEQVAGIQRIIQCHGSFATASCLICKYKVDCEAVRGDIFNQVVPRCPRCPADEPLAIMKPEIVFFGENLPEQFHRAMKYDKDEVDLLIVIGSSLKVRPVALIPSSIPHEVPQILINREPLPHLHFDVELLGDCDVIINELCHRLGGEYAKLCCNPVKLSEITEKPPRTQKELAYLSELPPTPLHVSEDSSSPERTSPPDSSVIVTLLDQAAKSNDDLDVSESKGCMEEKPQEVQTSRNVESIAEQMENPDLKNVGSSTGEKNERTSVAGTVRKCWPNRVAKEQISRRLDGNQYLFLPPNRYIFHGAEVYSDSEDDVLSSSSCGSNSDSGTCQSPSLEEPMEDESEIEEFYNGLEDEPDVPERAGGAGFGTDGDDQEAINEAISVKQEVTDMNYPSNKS
# How it was run: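 Namalwa cells, 50,000/well, were exposed 3 h at 37 °C, 5% CO2, to 0.005–50 µM final (0.95% DMSO). Lysates were ELISA-captured on anti-p53 (DO-1), probed overnight with anti-acetyl-Lys382-p53, then HRP conjugate and Amplex Red (15 min; ex 550/em 610 nm). IC2xB is the concentration doubling basal (lowest) fluorescence. Means of three experiments.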
# [4] = target: Histone deacetylase 4 (Homo sapiens) (UniProt P56524); assay: Inhibition of HDAC4 (unknown origin) at 20 uM
# Histone deacetylase 4 (Homo sapiens), sequence (P56524 whole entry): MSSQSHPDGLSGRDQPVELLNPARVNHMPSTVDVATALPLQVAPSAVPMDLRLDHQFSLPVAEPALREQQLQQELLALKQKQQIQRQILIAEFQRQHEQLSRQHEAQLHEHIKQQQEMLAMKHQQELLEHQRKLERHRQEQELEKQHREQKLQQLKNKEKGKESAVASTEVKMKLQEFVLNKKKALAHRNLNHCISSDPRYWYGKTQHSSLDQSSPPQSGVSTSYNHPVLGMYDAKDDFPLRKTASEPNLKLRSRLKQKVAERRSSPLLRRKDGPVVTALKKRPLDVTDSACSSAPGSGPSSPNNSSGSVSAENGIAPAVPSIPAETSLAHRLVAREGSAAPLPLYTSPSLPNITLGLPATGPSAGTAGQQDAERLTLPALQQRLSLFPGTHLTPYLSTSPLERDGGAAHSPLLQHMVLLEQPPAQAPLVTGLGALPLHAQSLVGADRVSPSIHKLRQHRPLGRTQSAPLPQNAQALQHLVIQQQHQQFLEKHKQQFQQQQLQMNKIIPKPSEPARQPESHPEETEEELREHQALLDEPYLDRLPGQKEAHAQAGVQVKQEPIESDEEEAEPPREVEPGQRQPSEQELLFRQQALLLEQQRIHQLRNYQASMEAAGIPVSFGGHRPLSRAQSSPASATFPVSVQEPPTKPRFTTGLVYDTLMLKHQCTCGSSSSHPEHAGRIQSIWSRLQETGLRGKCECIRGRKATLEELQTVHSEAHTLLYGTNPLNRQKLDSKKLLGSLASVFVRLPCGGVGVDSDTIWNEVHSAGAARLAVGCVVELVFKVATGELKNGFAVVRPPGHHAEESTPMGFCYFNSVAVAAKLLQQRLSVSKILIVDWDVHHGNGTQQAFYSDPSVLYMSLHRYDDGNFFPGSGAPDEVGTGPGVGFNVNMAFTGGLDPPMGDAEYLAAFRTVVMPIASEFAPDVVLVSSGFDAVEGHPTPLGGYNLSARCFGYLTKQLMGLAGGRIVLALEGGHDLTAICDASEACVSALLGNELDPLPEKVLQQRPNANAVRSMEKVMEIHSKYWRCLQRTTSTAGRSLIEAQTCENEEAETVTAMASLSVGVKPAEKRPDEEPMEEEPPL
# [5] = target: T3, NAD-dependent protein deacetylase sirtuin-1 (Homo sapiens, UniProt Q96EB6); assay: Inhibition of His-tagged human recombinant SIRT1 expressed in Escherichia coli using Cbz-Lys(Ac)-AMC as substrate by fluorescence assay
# T3 sequence (Q96EB6 whole entry): T2 sequence (whole entry)
structure (smiles),measurement,setting,value
NC(=O)C1CCCc2c(-c3ccc(Cl)c(Cl)c3)n[nH]c21 (racemic),IC50,[1],14.8 µM
same,inhibition,[2],inactive
same,INH,[3],1.2 µM
same,inhibition,[4],inactive
same,IC50,[5],1.2 µM
